Converted amounts (≈) assume the structure as drawn. The source made the active and inactive calls. The calls are words filed in the database; no cut-off is given here.
What was measured:
Assay type in all cases: functional
[1] = test system: Radical scavenging activity; assay: Antioxidant activity assessed as DPPH radical scavenging activity in ethanol solution at 100 ug/mL
Summary of the method: (§1)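 Compound dissolved in ethanol, then ethanolic DPPH added. Incubated 30 min in the dark. DPPH decrease read as absorbance at 517 nm against an ethanol blank, with ascorbic acid as reference. % activity = [(A0 − Ai)/A0] × 100, where A0 is absorbance without compound and Ai with compound. IC50 taken from activity across concentrations.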

[2] = test system: Radical scavenging activity; assay: Antioxidant activity assessed as DPPH radical scavenging activity in chloroform solution at 100 ug/mL
[3] = test system: Radical scavenging activity; assay: Antioxidant activity assessed as DPPH radical scavenging activity in chloroform solution at 5 ug/mL
[4] = test system: Radical scavenging activity; assay: Antioxidant activity assessed as DPPH radical scavenging activity in ethanol solution; summary of the method: as §1
[5] = Antioxidant activity assessed as ABTS radical scavenging activity at 5 ug/mL
Summary of the method: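 ABTS radical cation solution diluted in ethanol to an absorbance of 0.7–0.9 at 734 nm, 30 °C. Equal volume added to ethanolic compound solution (5 µg/mL). Absorbance read after 1 min and converted to percent inhibition.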

[6] = test system: Radical scavenging activity; assay: Antioxidant activity assessed as DPPH radical scavenging activity in chloroform solution
[7] = test system: Radical scavenging activity; assay: Antioxidant activity assessed as DPPH radical scavenging activity in ethanol solution at 50 ug/mL; summary of the method: as §1
[8] = test system: Radical scavenging activity; assay: Antioxidant activity assessed as DPPH radical scavenging activity in chloroform solution at 25 ug/mL
[9] = test system: Radical scavenging activity; assay: Antioxidant activity assessed as DPPH radical scavenging activity in chloroform solution at 10 ug/mL
[10] = test system: Radical scavenging activity; assay: Antioxidant activity assessed as DPPH radical scavenging activity in ethanol solution at 10 ug/mL; summary of the method: as §1
[11] = test system: Radical scavenging activity; assay: Antioxidant activity assessed as DPPH radical scavenging activity in chloroform solution at 50 ug/mL
[12] = test system: Radical scavenging activity; assay: Antioxidant activity assessed as DPPH radical scavenging activity in ethanol solution at 25 ug/mL; summary of the method: as §1
[13] = test system: Radical scavenging activity; assay: Antioxidant activity assessed as DPPH radical scavenging activity in ethanol solution at 5 ug/mL; summary of the method: as §1

Structure (SMILES) | IC50 [4] [µg/mL] | IC50 [6] [µg/mL] | Activity [1] [%] | Activity [2] [%] | Activity [3] [%] | Activity [5] | Activity [7] [%] | Activity [8] [%] | Activity [9] [%] | Activity [10] [%] | Activity [11] [%] | Activity [12] [%] | Activity [13] [%]
Cc1cc(O)c(C(C)C)cc1/N=C/c1ccc(O)cc1 | 9.02 (≈ 33.5 µM) | 13.32 (≈ 49.5 µM) | 92.9 | 93 | 26 | Active | 89.8 | 70.2 | 50 | 51.8 | 84.5 | 77.1 | 24.4
Cc1cc(O)c(C(C)C)cc1/N=C/c1ccccc1O | 11.79 (≈ 43.8 µM) | 14.77 (≈ 54.8 µM) | 88.3 | 91 | 23.9 | Active | 82 | 70.6 | 47.1 | 49.3 | 88.1 | 70.7 | 29.2
COc1cc(/C=N/c2cc(C)c(O)cc2C(C)C)cc(OC)c1OC | 19.05 (≈ 55.5 µM) | 25.2 (≈ 73.4 µM) | 87.4 | 88 | 19.7 | Active | 76.5 | 64.2 | 41.8 | 45.7 | 75.7 | 66.1 | 26.4
Cc1cc(/N=C/c2ccccc2O)c(C(C)C)cc1O | 11.61 (≈ 43.1 µM) | 16.09 (≈ 59.7 µM) | 89.3 | 90.4 | 32.6 | Active | 79.9 | 65.1 | 40.8 | 46.8 | 86.1 | 70.6 | 33
COc1ccc(/C=N/c2cc(C)c(O)cc2C(C)C)cc1 | 13.5 (≈ 47.6 µM) | 16.24 (≈ 57.3 µM) | 89.5 | 88.7 | 34.2 | Active | 78.9 | 67.1 | 41 | 47.5 | 78.4 | 69.2 | 30.9
Cc1cc(O)c(C(C)C)cc1/N=C/c1cc(Br)cc(Br)c1O | 12.76 (≈ 29.9 µM) | 19.19 (≈ 44.9 µM) | 88.7 | 85.3 | 24.3 | Active | 85.9 | 68.3 | 45.1 | 44.2 | 78.1 | 75.9 | 26.8
Cc1cc(/N=C/c2cc(Br)cc(Br)c2O)c(C(C)C)cc1O | 11.97 (≈ 28 µM) | 18.73 (≈ 43.9 µM) | 90.8 | 88.5 | 28.1 | Active | 79.3 | 65.8 | 44.4 | 47.3 | 77.4 | 72 | 31.5
Cc1cc(/N=C/c2cc(Br)c(O)c(Br)c2)c(C(C)C)cc1O | 7.85 (≈ 18.4 µM) | 12.6 (≈ 29.5 µM) | 95.2 | 91.3 | 31.7 | Active | 88.2 | 69 | 45.4 | 47.6 | 85.8 | 74.6 | 33.3
Cc1cc(O)c(C(C)C)cc1/N=C/c1cc(Br)c(O)c(Br)c1 | 8.33 (≈ 19.5 µM) | 17.98 (≈ 42.1 µM) | 95.2 | 90.1 | 25.2 | Active | 92.3 | 69.2 | 46.1 | 51.8 | 77.4 | 78.7 | 24.1
COc1ccc(/C=N/c2cc(C)c(O)cc2C(C)C)cc1OC | 18.12 (≈ 57.8 µM) | 20.1 (≈ 64.1 µM) | 87.8 | 89.8 | 25.4 | Active | 75.5 | 64.2 | 43 | 44.1 | 82.3 | 67.5 | 29.1

More lines, main results first:

IC50 [4] [µg/mL] | IC50 [6] [µg/mL] | Structure (SMILES) | Activity [1] [%] | Activity [2] [%] | Activity [3] [%] | Activity [5] | Activity [7] [%] | Activity [8] [%] | Activity [9] [%] | Activity [10] [%] | Activity [11] [%] | Activity [12] [%] | Activity [13] [%]
12.54 (≈ 44.3 µM) | 15.79 (≈ 55.7 µM) | COc1ccc(/C=N/c2cc(C(C)C)c(O)cc2C)cc1 | 88.5 | 90.2 | 21.8 | Active | 85 | 74.1 | 44.6 | 43.3 | 87.7 | 77.5 | 27.3
18.79 (≈ 52.6 µM) | 18.6 (≈ 52 µM) | COc1cc(/C=N/c2cc(C(C)(C)C)c(O)cc2C)cc(OC)c1OC | 84.4 | 91.8 | 17.3 | Active | 81 | 75.8 | 45.2 | 44.9 | 81.7 | 65.4 | 25.9
18.66 (≈ 59.5 µM) | 19.12 (≈ 61 µM) | COc1ccc(/C=N/c2cc(C(C)C)c(O)cc2C)cc1OC | 89.4 | 88.9 | 20.6 | Active | 84.1 | 72 | 41.9 | 43.3 | 85.2 | 73.4 | 19.7
8.77 (≈ 30.9 µM) | 14.26 (≈ 50.3 µM) | Cc1cc(O)c(C(C)(C)C)cc1/N=C/c1ccc(O)cc1 | 94.6 | 92.6 | 31 | Active | 89.3 | 63.3 | 49.6 | 50.8 | 82.3 | 70.9 | 31
13.92 (≈ 46.8 µM) | 17.55 (≈ 59 µM) | COc1ccc(/C=N/c2cc(C(C)(C)C)c(O)cc2C)cc1 | 90.6 | 89.8 | 19.7 | Active | 83.4 | 82.6 | 36.3 | 50 | 87.3 | 65 | 29.2
26.71 (≈ 85.2 µM) | 25.47 (≈ 81.3 µM) | COc1cc(/C=N/c2cc(C(C)C)c(O)cc2C)cc(OC)c1 | 78.4 | 89.1 | 21.8 | Active | 71.5 | 59.5 | 37 | 40.4 | 84.2 | 62.9 | 24.5
17.03 (≈ 52 µM) | 22.05 (≈ 67.3 µM) | COc1ccc(/C=N/c2cc(C(C)(C)C)c(O)cc2C)cc1OC | 90 | 87.1 | 22.6 | Active | 81.9 | 72 | 35.3 | 49 | 82.1 | 62.2 | 27.4
10.54 (≈ 37.2 µM) | 14.36 (≈ 50.7 µM) | Cc1cc(O)c(C(C)(C)C)cc1/N=C/c1ccccc1O | 90.7 | 90.9 | 24.9 | Active | 86.4 | 70 | 48.6 | 51 | 85.7 | 69.6 | 29
22.02 (≈ 70.3 µM) | 25.79 (≈ 82.3 µM) | COc1cc(/C=N/c2cc(C)c(O)cc2C(C)C)cc(OC)c1 | 85.8 | 88.4 | 20.4 | Active | 74.2 | 61.7 | 39.3 | 40.7 | 79.1 | 65.7 | 27.5
7.55 (≈ 17.1 µM) | 10.69 (≈ 24.2 µM) | Cc1cc(O)c(C(C)(C)C)cc1/N=C/c1cc(Br)c(O)c(Br)c1 | 95.8 | 95.3 | 24.2 | Active | 95.8 | 78.5 | 50.3 | 49 | 85.7 | 82.8 | 23.9
20.2 (≈ 61.7 µM) | 19.62 (≈ 59.9 µM) | COc1cc(/C=N/c2cc(C(C)(C)C)c(O)cc2C)cc(OC)c1 | 80.4 | 89.5 | 27 | Active | 76.9 | 67.9 | 36.8 | 43.8 | 86.6 | 66.1 | 26.3

Source: ChEMBL document CHEMBL2311257, “Synthesis and antioxidant activity of thymol and carvacrol based Schiff bases” (Bioorg Med Chem Lett, 2013)
